Data reported in ChEMBL document CHEMBL1268917, “Synthesis and biological evaluation of radio-iodinated benzimidazoles as SPECT imaging agents for NR2B subtype of NMDA receptor” (Bioorg Med Chem, 2010).

What was measured:
[1] = target: Glutamate receptor ionotropic, NMDA 2B (Rattus norvegicus) (UniProt Q00960); assay: Binding affinity to NR2B receptor in rat cerebral cortex at 0.09 to 0.14 nM after 30 mins by autoradiography in presence of prazosin relative to control; assay type: tissue-based; details: tested as the 125I-labelled form
Method in brief: (§1)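 Rinsed three times 3 min in cold buffer with 1% BSA, dipped in cold water, air-dried, exposed to imaging plates; PSL per mm² in ROIs. Expressed as % control binding; at least triplicate slices from three rats.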

[2] = target: Glutamate receptor ionotropic, NMDA 2B (Rattus norvegicus) (UniProt Q00960); assay: Binding affinity to NR2B receptor in rat hippocampus at 0.09 to 0.14 nM after 30 mins by autoradiography in presence of prazosin relative to control; assay type: tissue-based; details: tested as the 125I-labelled form; method in brief: as §1
[3] = target: Glutamate receptor ionotropic, NMDA 2B (Rattus norvegicus) (UniProt Q00960); assay: Binding affinity to NR2B receptor in rat cerebellum at 0.09 to 0.14 nM after 30 mins by autoradiography in presence of prazosin relative to control; assay type: tissue-based; details: tested as the 125I-labelled form; method in brief: as §1
[4] = target: Glutamate receptor ionotropic, NMDA 2B (Rattus norvegicus) (UniProt Q00960); assay: Binding affinity to NR2B receptor in rat cerebral cortex at 0.09 to 0.14 nM after 30 mins by autoradiography in presence of DTG relative to control; assay type: tissue-based; details: tested as the 125I-labelled form; method in brief: as §1
[5] = target: Glutamate receptor ionotropic, NMDA 2B (Rattus norvegicus) (UniProt Q00960); assay: Binding affinity to NR2B receptor in rat hippocampus at 0.09 to 0.14 nM after 30 mins by autoradiography in presence of DTG relative to control; assay type: tissue-based; details: tested as the 125I-labelled form; method in brief: as §1
[6] = target: Glutamate receptor ionotropic, NMDA 2B (Rattus norvegicus) (UniProt Q00960); assay: Binding affinity to NR2B receptor in rat cerebellum at 0.09 to 0.14 nM after 30 mins by autoradiography in presence of DTG relative to control; assay type: tissue-based; details: tested as the 125I-labelled form; method in brief: as §1
[7] = target: Glutamate receptor ionotropic, NMDA 2B (Rattus norvegicus, UniProt Q00960); assay: Displacement of [3H]ifenprodil from NR2B receptor in rat cortical synaptic membranes; assay type: cell membranes, Membrane
[8] = Octanol-buffer partition coefficient, log D of the compound at pH 7.4; assay type: physicochemical
[9] = Lipophilicity, log P of the compound; assay type: physicochemical; details: octanol/water
[10] = target: Glutamate receptor ionotropic, NMDA 2B (Rattus norvegicus) (UniProt Q00960); assay: Binding affinity to NR2B receptor in rat cerebral cortex at 0.09 to 0.14 nM after 30 mins by autoradiography in presence of Ro-256981 relative to control; assay type: tissue-based; details: tested as the 125I-labelled form; method in brief: as §1
[11] = target: Glutamate receptor ionotropic, NMDA 2B (Rattus norvegicus) (UniProt Q00960); assay: Binding affinity to NR2B receptor in rat hippocampus at 0.09 to 0.14 nM after 30 mins by autoradiography in presence of Ro-256981 relative to control; assay type: tissue-based; details: tested as the 125I-labelled form; method in brief: as §1
[12] = target: Glutamate receptor ionotropic, NMDA 2B (Rattus norvegicus) (UniProt Q00960); assay: Binding affinity to NR2B receptor in rat cerebellum at 0.09 to 0.14 nM after 30 mins by autoradiography in presence of Ro-256981 relative to control; assay type: tissue-based; details: tested as the 125I-labelled form; method in brief: as §1

Sequence of Glutamate receptor ionotropic, NMDA 2B (Rattus norvegicus) (Q00960 27-1482 limits assumed): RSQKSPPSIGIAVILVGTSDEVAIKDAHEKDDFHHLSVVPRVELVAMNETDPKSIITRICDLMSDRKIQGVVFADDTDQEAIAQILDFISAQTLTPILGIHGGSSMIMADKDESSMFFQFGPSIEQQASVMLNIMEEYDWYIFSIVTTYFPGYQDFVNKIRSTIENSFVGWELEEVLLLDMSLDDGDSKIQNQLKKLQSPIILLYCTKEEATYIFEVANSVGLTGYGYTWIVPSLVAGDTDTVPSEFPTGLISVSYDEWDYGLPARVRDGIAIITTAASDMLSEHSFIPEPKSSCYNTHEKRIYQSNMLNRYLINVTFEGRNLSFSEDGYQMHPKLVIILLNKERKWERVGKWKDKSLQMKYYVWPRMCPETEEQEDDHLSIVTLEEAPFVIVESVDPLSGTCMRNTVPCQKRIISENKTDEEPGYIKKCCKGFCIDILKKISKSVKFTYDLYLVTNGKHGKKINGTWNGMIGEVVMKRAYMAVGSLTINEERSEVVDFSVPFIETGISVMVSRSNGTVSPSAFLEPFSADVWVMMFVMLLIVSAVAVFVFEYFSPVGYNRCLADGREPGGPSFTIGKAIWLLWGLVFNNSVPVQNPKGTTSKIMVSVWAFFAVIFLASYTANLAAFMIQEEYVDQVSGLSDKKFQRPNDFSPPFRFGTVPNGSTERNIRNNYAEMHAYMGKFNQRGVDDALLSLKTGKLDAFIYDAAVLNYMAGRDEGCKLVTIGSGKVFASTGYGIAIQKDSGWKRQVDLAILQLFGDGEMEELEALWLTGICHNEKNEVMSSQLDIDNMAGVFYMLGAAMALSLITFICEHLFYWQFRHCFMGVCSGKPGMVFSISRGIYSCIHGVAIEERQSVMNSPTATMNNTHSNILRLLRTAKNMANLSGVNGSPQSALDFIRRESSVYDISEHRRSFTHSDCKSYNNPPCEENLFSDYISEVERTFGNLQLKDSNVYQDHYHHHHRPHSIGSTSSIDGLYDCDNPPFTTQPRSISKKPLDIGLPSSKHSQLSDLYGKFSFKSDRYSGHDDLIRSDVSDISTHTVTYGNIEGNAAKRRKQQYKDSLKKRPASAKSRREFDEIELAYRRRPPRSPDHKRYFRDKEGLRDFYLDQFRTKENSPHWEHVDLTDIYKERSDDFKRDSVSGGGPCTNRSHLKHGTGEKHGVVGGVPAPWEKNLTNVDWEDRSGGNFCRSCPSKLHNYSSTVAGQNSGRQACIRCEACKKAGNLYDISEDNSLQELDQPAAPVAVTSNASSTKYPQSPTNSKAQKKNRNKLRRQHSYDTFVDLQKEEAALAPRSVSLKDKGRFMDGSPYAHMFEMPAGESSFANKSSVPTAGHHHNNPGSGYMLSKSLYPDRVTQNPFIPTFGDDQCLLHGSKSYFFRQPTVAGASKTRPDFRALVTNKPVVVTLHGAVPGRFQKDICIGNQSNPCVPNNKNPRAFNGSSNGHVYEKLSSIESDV
Sequence of Glutamate receptor ionotropic, NMDA 2B (Q00960 whole entry): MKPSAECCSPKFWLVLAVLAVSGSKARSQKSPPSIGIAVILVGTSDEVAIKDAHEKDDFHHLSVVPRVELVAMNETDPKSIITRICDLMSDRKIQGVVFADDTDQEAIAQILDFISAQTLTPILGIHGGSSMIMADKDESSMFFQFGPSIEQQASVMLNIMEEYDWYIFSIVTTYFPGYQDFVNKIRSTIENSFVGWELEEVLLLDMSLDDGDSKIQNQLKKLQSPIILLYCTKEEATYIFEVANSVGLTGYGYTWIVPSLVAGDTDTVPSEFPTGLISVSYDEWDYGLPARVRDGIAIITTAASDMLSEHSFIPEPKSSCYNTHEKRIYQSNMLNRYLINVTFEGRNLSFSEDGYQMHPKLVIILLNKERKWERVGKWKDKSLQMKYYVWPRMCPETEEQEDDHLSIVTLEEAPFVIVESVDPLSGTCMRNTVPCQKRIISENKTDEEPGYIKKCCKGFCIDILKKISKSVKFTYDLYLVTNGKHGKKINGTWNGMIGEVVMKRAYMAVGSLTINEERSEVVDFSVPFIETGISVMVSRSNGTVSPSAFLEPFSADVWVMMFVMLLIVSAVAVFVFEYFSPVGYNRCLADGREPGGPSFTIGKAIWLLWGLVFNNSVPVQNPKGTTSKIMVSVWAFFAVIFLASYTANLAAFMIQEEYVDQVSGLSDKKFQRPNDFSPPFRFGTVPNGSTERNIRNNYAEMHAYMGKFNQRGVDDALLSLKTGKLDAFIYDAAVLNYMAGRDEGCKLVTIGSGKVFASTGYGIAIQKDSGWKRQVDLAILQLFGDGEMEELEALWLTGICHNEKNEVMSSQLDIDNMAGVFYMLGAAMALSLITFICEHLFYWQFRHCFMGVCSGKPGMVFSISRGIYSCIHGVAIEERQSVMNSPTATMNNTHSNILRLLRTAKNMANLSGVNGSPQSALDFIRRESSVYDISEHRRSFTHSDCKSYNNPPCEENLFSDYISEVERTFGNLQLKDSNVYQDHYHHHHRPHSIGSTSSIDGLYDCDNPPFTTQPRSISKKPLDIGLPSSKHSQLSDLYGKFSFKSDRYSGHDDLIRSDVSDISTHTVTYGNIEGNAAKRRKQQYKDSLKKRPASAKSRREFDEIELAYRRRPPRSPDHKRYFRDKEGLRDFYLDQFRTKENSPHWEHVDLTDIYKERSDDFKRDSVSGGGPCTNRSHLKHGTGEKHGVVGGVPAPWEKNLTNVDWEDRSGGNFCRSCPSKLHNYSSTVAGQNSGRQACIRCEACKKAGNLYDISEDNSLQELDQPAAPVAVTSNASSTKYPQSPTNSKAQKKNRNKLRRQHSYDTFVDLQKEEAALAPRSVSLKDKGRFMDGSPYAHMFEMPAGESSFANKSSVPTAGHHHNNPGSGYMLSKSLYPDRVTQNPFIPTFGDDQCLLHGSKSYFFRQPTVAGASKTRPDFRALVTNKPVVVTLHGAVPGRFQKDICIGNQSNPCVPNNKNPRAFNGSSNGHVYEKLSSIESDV

Activity [1]: 95.6%
Activity [2]: 92.6%
Activity [3]: 103%
Activity [4]: 93.5%
Activity [5]: 105%
Activity [6]: 101%
Ki [7]: 7.28 nM
logD [8]: 3.95
logP [9]: 3.95
Activity [10]: 58.3%
Activity [11]: 50.9%
Activity [12]: 91.8%
SMILES: Oc1ccc2nc(CN3CCC(Cc4ccc(I)cc4)CC3)[nH]c2c1
